# Results published in ChEMBL document CHEMBL2384936, “Synthesis and evaluation of antimicrobial activity of hydrazones derived from 3-oxido-1H-imidazole-4-carbohydrazides” (Eur J Med Chem, 2013).
# Calls of active or inactive are those of the source. No cut-off for these calls is given here.
# Key:
# Proteus mirabilis = test: Antibacterial activity against Proteus mirabilis ATCC 29906 assessed as growth inhibition at 1 to 600 ug/mL after 18 hrs by broth microdilution method; type: functional
# Escherichia coli [1] = test: Antibacterial activity against Escherichia coli NCTC 8192 assessed as growth inhibition at 1 to 600 ug/mL after 18 hrs by broth microdilution method; type: functional, organism-based
# Proteus vulgaris = test: Antibacterial activity against Proteus vulgaris ATCC 49990 assessed as growth inhibition at 1 to 600 ug/mL after 18 hrs by broth microdilution method; type: functional, organism-based
# Pseudomonas aeruginosa = test: Antibacterial activity against Pseudomonas aeruginosa NCTC 6249 assessed as growth inhibition at 1 to 600 ug/mL after 18 hrs by broth microdilution method; type: functional, organism-based
# Enterococcus faecalis = test: Antibacterial activity against Enterococcus faecalis ATCC 29212 assessed as growth inhibition at 1 to 600 ug/mL after 18 hrs by broth microdilution method; type: functional, organism-based
# Staphylococcus aureus [2] = test: Antibacterial activity against Staphylococcus aureus ATCC 29213 assessed as growth inhibition at 1 to 600 ug/mL after 18 hrs by broth microdilution method; type: functional, organism-based
# How it was run: (§1)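 Frozen stocks (-80 °C, tryptic soy broth with 15% glycerol); S. aureus subcultured on blood agar and identified by catalase, coagulase and clumping factor. Inoculum at 0.5 McFarland. DMSO-dissolved compounds 1–600 µg/mL in Mueller–Hinton broth, 37 °C 18 h, OD600 read with and without compound. MIC = lowest concentration preventing growth; triplicates, per CLSI.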
# Candida albicans = test: Antifungal activity against Candida albicans ATCC 10231 assessed as growth inhibition at 1 to 600 ug/mL after 18 hrs by broth microdilution method; type: functional, organism-based
# [3] = tested on: Staphylococcus epidermidis; test: Antibacterial activity against Staphylococcus epidermidis ATCC 12228 assessed as growth inhibition at 1 to 600 ug/mL after 18 hrs by broth microdilution method; type: functional, organism-based
# Staphylococcus aureus [4] = test: Antibacterial activity against Staphylococcus aureus ATCC 6538 assessed as growth inhibition at 1 to 600 ug/mL after 18 hrs by broth microdilution method; type: functional, organism-based; how it was run: as §1
# Staphylococcus aureus [5] = test: Bactericidal activity against Staphylococcus aureus ATCC 6538 after 18 hrs by broth microdilution method; type: functional; details: ATCC 6538, 18 h
# How it was run: (§2)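 Broth microdilution, then contents of wells without visible growth plated onto Mueller–Hinton agar and incubated 35 °C for 18 h. Triplicates, per CLSI.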
# [6] = tested on: Staphylococcus epidermidis; test: Bactericidal activity against Staphylococcus epidermidis ATCC 12228 after 18 hrs by broth microdilution method; type: functional; details: ATCC 12228, 18 h; how it was run: as §2
# Staphylococcus aureus [7] = test: Antibacterial activity against Staphylococcus aureus ATCC 6538 assessed as growth inhibition after 18 hrs by broth microdilution method; type: functional; details: ATCC 6538, 18 h
# How it was run: (§3)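 Broth microdilution in Mueller–Hinton broth with 1–600 µg/mL compound added from DMSO stocks. Inoculum adjusted to 0.5 McFarland. Strains stored at -80 °C and subcultured on blood agar before use. Incubation 37 °C for 18 h with OD600 read. MIC taken as the lowest concentration preventing growth, run in triplicate following CLSI. Vancomycin and oxacillin served as controls.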
# Escherichia coli [8] = test: Antibacterial activity against Escherichia coli NCTC 8192 assessed as growth inhibition after 18 hrs by broth microdilution method; type: functional
# How it was run: (§4)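 Frozen stocks (-80 °C, tryptic soy broth with 15% glycerol); S. aureus subcultured on blood agar and identified by catalase, coagulase and clumping factor. Inoculum at 0.5 McFarland. MIC = lowest concentration preventing growth; triplicates, per CLSI.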
# [9] = tested on: Staphylococcus epidermidis; test: Antibacterial activity against Staphylococcus epidermidis ATCC 12228 assessed as growth inhibition after 18 hrs by broth microdilution method; type: functional; details: ATCC 12228, 18 h; how it was run: as §4
# Escherichia coli [10] = test: Bactericidal activity against Escherichia coli NCTC 8192 after 18 hrs by broth microdilution method; type: functional; how it was run: as §2
# Staphylococcus aureus [11] = test: Bactericidal activity against Staphylococcus aureus ATCC 29213 after 18 hrs by broth microdilution method; type: functional; details: ATCC 29213, 18 h; how it was run: as §2
# Staphylococcus aureus [12] = test: Antibacterial activity against Staphylococcus aureus ATCC 29213 assessed as growth inhibition after 18 hrs by broth microdilution method; type: functional; details: ATCC 29213, 18 h; how it was run: as §3
# Staphylococcus aureus [13] = test: Antibacterial activity against Staphylococcus aureus isolate C7 derived from naso-pharynx assessed as growth inhibition after 18 hrs by broth microdilution method; type: functional; details: isolate C7, 18 h; how it was run: as §4
# Staphylococcus aureus [14] = test: Bactericidal activity against Staphylococcus aureus isolate C4 derived from naso-pharynx after 18 hrs by broth microdilution method; type: functional; details: isolate C4, 18 h; how it was run: as §2
# Staphylococcus aureus [15] = test: Bactericidal activity against Staphylococcus aureus isolate F1 derived from ulcer and furuncle after 18 hrs by broth microdilution method; type: functional; details: isolate F1, 18 h; how it was run: as §2
# Staphylococcus aureus [16] = test: Bactericidal activity against Staphylococcus aureus isolate F7 derived from ulcer and furuncle after 18 hrs by broth microdilution method; type: functional; details: isolate F7, 18 h; how it was run: as §2
# Staphylococcus aureus [17] = test: Bactericidal activity against Staphylococcus aureus isolate D14 derived from bone after 18 hrs by broth microdilution method; type: functional; details: isolate D14, 18 h; how it was run: as §2
# Staphylococcus aureus [18] = test: Antibacterial activity against Staphylococcus aureus isolate D17 derived from bone assessed as growth inhibition after 18 hrs by broth microdilution method; type: functional; details: isolate D17, 18 h; how it was run: as §4
# Staphylococcus aureus [19] = test: Antibacterial activity against Staphylococcus aureus isolate C19 derived from naso-pharynx assessed as growth inhibition after 18 hrs by broth microdilution method; type: functional; details: isolate C19, 18 h; how it was run: as §4
# Staphylococcus aureus [20] = test: Bactericidal activity against Staphylococcus aureus isolate C7 derived from naso-pharynx after 18 hrs by broth microdilution method; type: functional; details: isolate C7, 18 h; how it was run: as §2
# Staphylococcus aureus [21] = test: Antibacterial activity against Staphylococcus aureus isolate D15 derived from bone assessed as growth inhibition after 18 hrs by broth microdilution method; type: functional; details: isolate D15, 18 h; how it was run: as §4
# Staphylococcus aureus [22] = test: Antibacterial activity against Staphylococcus aureus isolate C4 derived from naso-pharynx assessed as growth inhibition after 18 hrs by broth microdilution method; type: functional; details: isolate C4, 18 h; how it was run: as §4
# Staphylococcus aureus [23] = test: Bactericidal activity against Staphylococcus aureus isolate C19 derived from naso-pharynx after 18 hrs by broth microdilution method; type: functional; details: isolate C19, 18 h; how it was run: as §2
# Staphylococcus aureus [24] = test: Antibacterial activity against Staphylococcus aureus isolate F12 derived from ulcer and furuncle assessed as growth inhibition after 18 hrs by broth microdilution method; type: functional; details: isolate F12, 18 h; how it was run: as §4
# Staphylococcus aureus [25] = test: Antibacterial activity against Staphylococcus aureus isolate D12 derived from ulcer and furuncle assessed as growth inhibition after 18 hrs by broth microdilution method; type: functional; details: isolate D12, 18 h; how it was run: as §4
# Staphylococcus aureus [26] = test: Antibacterial activity against Staphylococcus aureus isolate D14 derived from bone assessed as growth inhibition after 18 hrs by broth microdilution method; type: functional; details: isolate D14, 18 h; how it was run: as §4
# Staphylococcus aureus [27] = test: Bactericidal activity against Staphylococcus aureus isolate D15 derived from bone after 18 hrs by broth microdilution method; type: functional; details: isolate D15, 18 h; how it was run: as §2
# Staphylococcus aureus [28] = test: Bactericidal activity against Staphylococcus aureus isolate D20 derived from bone after 18 hrs by broth microdilution method; type: functional; details: isolate D20, 18 h; how it was run: as §2
# Staphylococcus aureus [29] = test: Antibacterial activity against Staphylococcus aureus isolate D20 derived from bone assessed as growth inhibition after 18 hrs by broth microdilution method; type: functional; details: isolate D20, 18 h; how it was run: as §4
# Staphylococcus aureus [30] = test: Bactericidal activity against Staphylococcus aureus isolate F12 derived from ulcer and furuncle after 18 hrs by broth microdilution method; type: functional; details: isolate F12, 18 h; how it was run: as §2
# Staphylococcus aureus [31] = test: Antibacterial activity against Staphylococcus aureus isolate C8 derived from naso-pharynx assessed as growth inhibition after 18 hrs by broth microdilution method; type: functional; details: isolate C8, 18 h; how it was run: as §4
# Staphylococcus aureus [32] = test: Bactericidal activity against Staphylococcus aureus isolate D12 derived from ulcer and furuncle after 18 hrs by broth microdilution method; type: functional; details: isolate D12, 18 h; how it was run: as §2
# Staphylococcus aureus [33] = test: Antibacterial activity against Staphylococcus aureus isolate F7 derived from ulcer and furuncle assessed as growth inhibition after 18 hrs by broth microdilution method; type: functional; details: isolate F7, 18 h; how it was run: as §4
# Staphylococcus aureus [34] = test: Antibacterial activity against Staphylococcus aureus isolate F1 derived from ulcer and furuncle assessed as growth inhibition after 18 hrs by broth microdilution method; type: functional; details: isolate F1, 18 h; how it was run: as §4
# Staphylococcus aureus [35] = test: Bactericidal activity against Staphylococcus aureus isolate C8 derived from naso-pharynx after 18 hrs by broth microdilution method; type: functional; details: isolate C8, 18 h; how it was run: as §2
# Staphylococcus aureus [36] = test: Bactericidal activity against Staphylococcus aureus isolate D17 derived from bone after 18 hrs by broth microdilution method; type: functional; details: isolate D17, 18 h; how it was run: as §2
compound,measurement,setting,value
Cc1c(C(=O)N/N=C/c2ccccc2O)[n+]([O-])cn1Cc1ccccc1,Activity,Proteus mirabilis,inactive
same,Activity,Escherichia coli [1],inactive
same,Activity,Proteus vulgaris,inactive
same,Activity,Pseudomonas aeruginosa,inactive
same,Activity,Enterococcus faecalis,inactive
same,Activity,Staphylococcus aureus [2],inactive
same,Activity,Candida albicans,inactive
same,Activity,[3],inactive
same,Activity,Staphylococcus aureus [4],inactive
Cc1c(C(=O)N/N=C/c2ccco2)[n+]([O-])cn1Cc1ccccc1,Activity,Proteus mirabilis,inactive
same,Activity,Escherichia coli [1],inactive
same,Activity,Proteus vulgaris,inactive
same,Activity,Pseudomonas aeruginosa,inactive
same,Activity,Enterococcus faecalis,inactive
same,Activity,Staphylococcus aureus [2],inactive
same,Activity,Candida albicans,inactive
same,Activity,[3],inactive
same,Activity,Staphylococcus aureus [4],inactive
Cc1c(C(=O)NN=C2CCCCC2)[n+]([O-])cn1Cc1ccccc1,Activity,Proteus mirabilis,inactive
same,Activity,Escherichia coli [1],inactive
same,Activity,Proteus vulgaris,inactive
same,Activity,Pseudomonas aeruginosa,inactive
same,Activity,Enterococcus faecalis,inactive
same,Activity,Staphylococcus aureus [2],inactive
same,Activity,Candida albicans,inactive
same,Activity,[3],inactive
same,Activity,Staphylococcus aureus [4],inactive
O=C(N[C@H](CO)[C@H](O)c1ccc([N+](=O)[O-])cc1)C(Cl)Cl [CHLORAMPHENICOL],MBC,Staphylococcus aureus [5],4 µg/mL
same,MBC,[6],2 µg/mL
same,MIC,Staphylococcus aureus [7],1 µg/mL
same,MIC,"Escherichia coli [8]; NCTC 8192, 18 h",0.25 µg/mL
same,MIC,[9],0.5 µg/mL
same,MBC,"Escherichia coli [10]; NCTC 8192, 18 h",0.5 µg/mL
same,MBC,Staphylococcus aureus [11],4 µg/mL
same,MIC,Staphylococcus aureus [12],1 µg/mL
O=C1CN(/N=C/c2ccc([N+](=O)[O-])o2)C(=O)N1 [NITROFURANTOIN],MBC,Staphylococcus aureus [5],32 µg/mL
same,MBC,[6],32 µg/mL
same,MIC,Staphylococcus aureus [7],16 µg/mL
same,MIC,"Escherichia coli [8]; NCTC 8192, 18 h",16 µg/mL
same,MIC,[9],8 µg/mL
same,MBC,"Escherichia coli [10]; NCTC 8192, 18 h",32 µg/mL
same,MBC,Staphylococcus aureus [11],32 µg/mL
same,MIC,Staphylococcus aureus [12],16 µg/mL
Cc1onc(-c2ccccc2)c1C(=O)N[C@@H]1C(=O)N2[C@@H]1SC(C)(C)[C@@H]2C(=O)O [OXACILLIN],MIC,Staphylococcus aureus [13],0.2 µg/mL
same,MBC,Staphylococcus aureus [14],0.4 µg/mL
same,MBC,Staphylococcus aureus [15],0.8 µg/mL
same,MBC,Staphylococcus aureus [16],0.2 µg/mL
same,MBC,Staphylococcus aureus [17],0.2 µg/mL
same,MIC,Staphylococcus aureus [18],75 µg/mL
same,MIC,Staphylococcus aureus [19],0.2 µg/mL
same,MBC,Staphylococcus aureus [20],0.4 µg/mL
same,MIC,Staphylococcus aureus [21],75 µg/mL
same,MBC,Staphylococcus aureus [5],0.2 µg/mL
same,MIC,Staphylococcus aureus [22],0.4 µg/mL
same,MBC,Staphylococcus aureus [23],0.2 µg/mL
same,MIC,Staphylococcus aureus [24],0.2 µg/mL
same,MBC,[6],0.2 µg/mL
same,MIC,Staphylococcus aureus [25],0.2 µg/mL
same,MIC,Staphylococcus aureus [26],0.2 µg/mL
same,MIC,Staphylococcus aureus [7],0.2 µg/mL
same,MBC,Staphylococcus aureus [27],150 µg/mL
same,MBC,Staphylococcus aureus [28],0.4 µg/mL
same,MIC,Staphylococcus aureus [29],0.4 µg/mL
same,MIC,Escherichia coli [8],inactive
same,MBC,Staphylococcus aureus [30],0.4 µg/mL
same,MIC,Staphylococcus aureus [31],1.5 µg/mL
same,MIC,[9],0.2 µg/mL
same,MBC,Staphylococcus aureus [32],0.4 µg/mL
same,MBC,Escherichia coli [10],inactive
same,MIC,Staphylococcus aureus [33],0.2 µg/mL
same,MIC,Staphylococcus aureus [34],0.8 µg/mL
same,MBC,Staphylococcus aureus [35],1.5 µg/mL
same,MBC,Staphylococcus aureus [11],0.2 µg/mL
same,MBC,Staphylococcus aureus [36],150 µg/mL
same,MIC,Staphylococcus aureus [12],0.2 µg/mL
